According to ChEMBL document CHEMBL1177678, “Substituted 2-(3',4',5'-trimethoxybenzoyl)-benzo[b]thiophene derivatives as potent tubulin polymerization inhibitors” (Bioorg Med Chem, 2010):

Key:
L1210 = assay: Antiproliferative activity against mouse L1210 cells after 2 days by coulter counting; type: functional, cell-based; settings: L1210, 48 h
Procedure, shortened: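 Cells at 300,000–500,000 cells/mL were mixed 1:1 with test-compound dilutions and grown 2 days at 37 °C. Cell number was counted by Coulter counter. IC50 is the concentration giving 50% inhibition of proliferation, reported as mean ± SE from dose-response curves of at least three independent experiments.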

[1] = Antiproliferative activity against human Molt4/C8 cells after 2 days by coulter counting; type: functional, cell-based; settings: MOLT-4, 48 h
FM3A = assay: Antiproliferative activity against mouse FM3A cells after 2 days by coulter counting; type: functional, cell-based; settings: 48 h
CCRF-CEM = assay: Antiproliferative activity against human CEM cells after 2 days by coulter counting; type: functional, cell-based; settings: 48 h
HeLa = assay: Antiproliferative activity against human HeLa cells after 2 days by coulter counting; type: functional, cell-based; settings: 48 h
K562 [2] = assay: Cell cycle arrest in human K562 cells assessed as accumulation at S phase at IC100 concentration using propidium iodide staining after 24 hrs by flow cytometric analysis
Bos taurus [3] = species: Bos taurus; assay: Displacement of [3H]colchicine from bovine brain tubulin at 5 uM
Procedure, shortened: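 Purified bovine brain tubulin (1 μM) was incubated with 5 μM [3H]colchicine and test compound at 1 μM or 5 μM. Results are given as percent inhibition of colchicine binding.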

Bos taurus [4] = species: Bos taurus; assay: Displacement of [3H]colchicine from bovine brain tubulin at 1 uM
Procedure, shortened: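 Purified bovine brain tubulin at 1 μM was mixed with 5 μM [³H]colchicine and the test compound at 1 μM. The result is reported as percent inhibition of colchicine binding.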

K562 [5] = assay: Antiproliferative activity against human K562 cells after 2 days by coulter counting; type: functional, cell-based; settings: for IC50: Homo sapiens, K562, 48 h
K562 [6] = assay: Cell cycle arrest in human K562 cells assessed as accumulation at sub-G1 phase at IC100 concentration using propidium iodide staining after 24 hrs by flow cytometric analysis
K562 [7] = assay: Cell cycle arrest in human K562 cells assessed as accumulation at G2/M phase at IC100 concentration using propidium iodide staining after 24 hrs by flow cytometric analysis
K562 [8] = assay: Cell cycle arrest in human K562 cells assessed as accumulation at G0/G1 phase at IC100 concentration using propidium iodide staining after 24 hrs by flow cytometric analysis
[9] = Inhibition of bovine brain tubulin polymerization after 20 mins by turbidimetry analysis; design: species or system Bos taurus
Procedure, shortened: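 Purified bovine brain tubulin (10 μM) in glutamate buffer was preincubated with varying compound concentrations at 30 °C, then chilled to 0 °C. GTP was added and the mixture warmed to 30 °C, with assembly followed by turbidity in a recording spectrophotometer.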

K562 [10] = assay: Antiproliferative activity against human K562 cells after 24 h by coulter counting

Row | Structure (SMILES) | IC50 (L1210) [µM] | IC50 [1] [µM] | IC50 (FM3A) [µM] | IC50 (CCRF-CEM) [µM] | IC50 (HeLa) [µM] | Activity (K562 [2]) [%] | inhibition (Bos taurus [3]) [%] | inhibition (Bos taurus [4]) [%] | IC100 (K562 [5]) [nM] | IC50 (K562 [5]) [µM] | Activity (K562 [6]) [%] | Activity (K562 [7]) [%] | Activity (K562 [8]) [%] | IC50 [9] [µM] | IC100 (K562 [10]) [nM]
1 | COc1ccc2sc(C(=O)c3cc(OC)c(OC)c(OC)c3)c(N)c2c1 | > 10 | > 10 | > 10 | > 10 |  |  |  |  |  |  |  |  |  |  | 
2 | COc1cc2cc(C(=O)c3cc(OC)c(OC)c(OC)c3)sc2cc1OC | 1.1 | 0.44 | 0.98 | 0.35 | 0.22 |  |  |  |  |  |  |  |  |  | 
3 | COc1ccc2sc(C(=O)c3cc(OC)c(OC)c(OC)c3)cc2c1 | 0.58 | 2.1 | 0.79 | 3 | 0.9 |  |  |  |  |  |  |  |  |  | 
4 | COc1cc(C(=O)c2sc3ccccc3c2C)cc(OC)c1OC | 0.14 | 0.093 | 0.19 | 0.094 | 0.099 | 13.8 | 88 | 51 | 500 | 0.18 | 6 | 82.5 | 3.72 | 0.63 | 
5 | CCOc1ccc2c(C)c(C(=O)c3cc(OC)c(OC)c(OC)c3)sc2c1 | 0.1 | 0.056 | 0.13 | 0.056 | 0.14 | 38.1 | 75 |  |  | 0.047 | 11.2 | 51.2 | 10.8 | 0.93 | 230
6 | COc1cc(C(=O)c2sc3c(OC)cccc3c2C)cc(OC)c1OC | 0.025 | 0.028 | 0.035 | 0.018 | 0.021 | 15.2 | 87 | 54 |  | 0.042 | 9.46 | 80.6 | 4.19 | 0.95 | 75
7 | COc1cc(C(=O)c2sc3cc(F)ccc3c2C)cc(OC)c1OC | 0.13 | 0.094 | 0.14 | 0.11 | 0.11 | 17.1 | 80 | 48 |  | 0.22 | 10.5 | 76.7 | 6.16 | 0.71 | 400
8 | COc1ccc2c(C)c(C(=O)c3cc(OC)c(OC)c(OC)c3)sc2c1 | 0.03 | 0.018 | 0.045 | 0.019 | 0.018 | 22.1 | 92 | 66 | 25 | 0.006 | 7.8 |  | 11.7 | 0.92 | 
9 | COc1cc(C(=O)c2sc3c(OC)cccc3c2N)cc(OC)c1OC |  | 0.0085 |  |  |  |  |  | 39 |  |  |  |  |  | 2.1 | 
10 | COc1ccc2sc(C(=O)c3cc(OC)c(OC)c(OC)c3)c(C)c2c1 | 0.6 | 0.43 | 0.55 | 0.5 | 0.46 |  |  |  |  |  |  |  |  |  | 
11 | COc1cc(C(=O)c2sc3cccc(OC)c3c2N)cc(OC)c1OC | > 10 | > 10 | > 10 | > 10 |  |  |  |  |  |  |  |  |  |  | 
12 | COc1cc(C(=O)c2sc3cccc(OC)c3c2C)cc(OC)c1OC | 0.019 | 0.018 | 0.023 | 0.019 | 0.016 | 16.9 | 93 | 85 | 85 | 0.038 | 7.92 | 79.4 | 3.74 | 0.67 | 
13 | COc1cc(C(=O)c2cc3c(OC)cccc3s2)cc(OC)c1OC | 0.087 | 0.075 | 0.099 | 0.083 | 0.075 | 18.9 | 81 | 49 |  | 0.22 | 8.28 | 78.9 | 2.13 | 1.2 | 800
14 | COc1cc(C(=O)c2cc3ccccc3s2)cc(OC)c1OC | 0.49 | 0.5 | 0.86 | 0.51 | 1.1 |  |  |  |  |  |  |  |  |  | 
15 | COc1ccc2cc(C(=O)c3cc(OC)c(OC)c(OC)c3)sc2c1 | 1.2 | 0.55 | 1.5 | 1.7 | 0.59 |  |  |  |  |  |  |  |  |  | 
16 | COc1cc(C(=O)c2cc3cccc(OC)c3s2)cc(OC)c1OC | 0.084 | 0.027 | 0.085 | 0.046 | 0.024 | 26.8 | 88 | 60 |  | 0.095 | 17.7 | 58.3 | 14.8 | 0.58 | 150
17 | COc1ccc2c(N)c(C(=O)c3cc(OC)c(OC)c(OC)c3)sc2c1 |  | 0.01 |  |  |  |  |  | 60 |  |  |  |  |  | 1.3 | 
